Screens (PubChem BioAssay)
An excerpt weighted towards active compounds, which were near 3.4% of everything screened.
TAAR1 agonist: human TAAR1 agonism. hit rate 0.99% among 360,000. Q96RJ0. CHO RD-HGA16 TAAR1, Fluo-8 calcium fluorescence; vehicle wells 0%, saturating PEA agonist 100%. activation, % at 3 µM;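 active means activation above the mean activation of all test compounds in the run plus 3 SD, cut at about 38% in these data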
Target sequence (Q96RJ0 whole entry, looked up): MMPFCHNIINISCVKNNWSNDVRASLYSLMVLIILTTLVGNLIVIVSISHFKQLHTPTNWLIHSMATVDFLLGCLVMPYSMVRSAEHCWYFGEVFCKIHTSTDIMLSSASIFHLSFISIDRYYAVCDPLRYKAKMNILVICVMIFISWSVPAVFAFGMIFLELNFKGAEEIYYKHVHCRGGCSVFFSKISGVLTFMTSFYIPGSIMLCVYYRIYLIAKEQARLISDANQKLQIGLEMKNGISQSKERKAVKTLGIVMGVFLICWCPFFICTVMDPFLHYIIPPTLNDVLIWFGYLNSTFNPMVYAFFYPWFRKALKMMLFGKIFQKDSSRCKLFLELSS
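System: CHO-derived RD-HGA16 cells with stable Gα16 and human TAAR1 / Times: 17-24 h plating, Fluo-8 75 min 37 °C, 30 min RT / Technique: calcium-sensitive Fluo-8 signal, excitation 470-495, emission 515-575 nm / Measure: % activation relative to PEA EC100 response / Benchmarks: DMSO and PEA EC100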
LANA-H2B inh: blocks KSHV LANA binding to histone H2A/H2B; inhibition, % (test concentration not listed); cell-free LANA-H2A/H2B peptide, fluorescence polarization; hit rate 0.6% among 320,000; Q9QR71; in the data active means inhibition mostly above about 10%, no sharp cut-off; inactive means mostly below about 6.7%
TAAR1 antag: human TAAR1 antagonism | Q96RJ0 | CHO RD-HGA16 TAAR1, Fluo-8 calcium fluorescence, antagonist | hit rate 1.5% among 360,000 | inhibition, % at 3 µM;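 active means inhibition above a per-plate cutoff, the mean inhibition of test compounds on that plate plus 3 SD, cut at about 49% in these data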;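 further: 0% = DMSO plus EC80 beta-PEA response and 100% = DMSO alone without agonist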
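System: CHO RD-HGA16 cells bearing hTAAR1. Reagent: EC80 β-phenethylamine stimulus. Schedule: seeding 17-24 h prior, 75-min 37 °C, 30-min RT dye loading. Signal: Fluo-8 intracellular calcium dye fluorescence, real-time kinetic reads. Read-out: % inhibition from peak post-agonist over basal fluorescence ratio. Benchmarks: vehicle wells and EC80 agonist wells. Replicates: n of 1.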
GPR7 antagonist: antagonists of human GPR7 (neuropeptides B/W receptor 1); inhibition, % at 4.4 µM; hit rate 1.1% among 290,000; GPR7-expressing cells, fluorescence antagonist assay; P48145; in the data active means inhibition above about 16%, passing the limit was not always enough;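 further: cells stimulated with the agonist NPW; 0% = agonist with vehicle and 100% = vehicle without agonist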
Target sequence (P48145 whole entry, looked up): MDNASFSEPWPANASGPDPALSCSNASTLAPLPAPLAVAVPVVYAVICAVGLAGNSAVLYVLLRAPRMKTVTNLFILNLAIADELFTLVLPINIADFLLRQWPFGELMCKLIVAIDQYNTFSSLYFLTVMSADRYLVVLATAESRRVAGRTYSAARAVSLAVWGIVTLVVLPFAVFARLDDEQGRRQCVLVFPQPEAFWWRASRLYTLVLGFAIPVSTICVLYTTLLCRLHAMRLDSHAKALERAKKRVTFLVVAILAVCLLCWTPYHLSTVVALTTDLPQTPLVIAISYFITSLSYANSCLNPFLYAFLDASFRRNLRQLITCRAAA
zfTRPN1 agonist: agonists of zebrafish TRPN1 channel | HEK293 zebrafish TRPN1-YFP, Fluo-8 calcium fluorescence; 100% = response to 87 µM carbachol | activation, % at 3 µM | hit rate 0.18% among 220,000 | AID 1424;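 active means activation above its plate's cutoff, the mean activation of test wells on that plate plus 3 SD, cut at about 19% in these data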;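 further: 0% = DMSO alone and 100% = 87 µM carbachol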
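Material – zebrafish TRPN1-YFP in HEK293 cells · Doses – 3 µM single point · Schedule – dye 1 h 37 °C plus 30 min RT · Signal – Fluo-8 calcium fluorescence, excitation 470-495 nm, emission 515-575 nm · Read-out – % activation versus carbachol response · Control set – carbachol high, DMSO low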
TRPML3 ag: human mucolipin-3 channel agonism | Q8TDD5 | HEK293 TRPML3-YFP, Fluo-8 calcium fluorescence; 100% = the carbachol control signal | activation, % at 3 µM | hit rate 0.29% among 220,000 | AID 1448;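 active means activation above its plate's cutoff, the mean activation of the plate's test wells plus 3 SD, cut at about 12% in these data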;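 further: 0% = DMSO only wells and 100% = carbachol wells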
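Test system: HEK293 cells stably carrying human TRPML3-YFP; Doses: single dose, 3 µM final nominal compound, 0.3% DMSO final; Schedule: dye loading 1 h 37 °C then 30 min ambient, 125 s read; Technique: Fluo-8 calcium fluorescence; Benchmarks: high control carbachol 87 µM, low control DMSO.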
TAAR1 nonsel count: counter-screen for TAAR1 antagonists: nonselective antagonists | shares compounds with TAAR1 antag | counterscreen cell line, calcium fluorescence, antagonist mode | inhibition, % at 3 µM | hit rate 77% among 2,400; in the data active means inhibition above about 22%;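 further: CHO-Ga16 host cells stimulated with ATP at an EC80 level; 0% = agonist EC80 plus vehicle and 100% = vehicle without agonist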
TAAR1 ant conf: human TAAR1 antagonism, confirmed. shares compounds with TAAR1 antag. TAAR1-expressing cells, fluorescence antagonist read-out. inhibition, % at 3 µM. hit rate 40% among 2,400; in the data active means inhibition above about 49%;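 further: CHO-Ga16 host cells challenged with agonist PEA near its EC80; 0% = agonist at EC80 plus vehicle and 100% = vehicle with no agonist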
Ga16 nonsel ag: counter-screen for TAAR1 antagonists: nonselective Ga16 agonists | Ga16-expressing cells, calcium fluorescence, agonist counterscreen | AID 651953 | hit rate 18% among 2,400 | activation, % at 3 µM | shares compounds with TAAR1 antag; in the data active means activation above about 12%;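 further: 0% = vehicle wells and 100% = saturating stimulus response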
TAAR1 ag count: TAAR1 agonism, antagonist counter-screen. shares compounds with TAAR1 antag. hTAAR1 cell line, fluorescence activation, agonist mode. activation, % at 3 µM. hit rate 2% among 2,400. AID 651955; in the data active means activation above about 37%;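 further: CHO cells stably expressing TAAR1 with calcium dye readout; 0% = DMSO vehicle and 100% = full agonist response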
* = called active by the depositor; nt = not tested or not shown.

SMILES | TAAR1 agonist | LANA-H2B inh | TAAR1 antag | GPR7 antagonist | zfTRPN1 agonist | TRPML3 ag | TAAR1 nonsel count | TAAR1 ant conf | Ga16 nonsel ag | TAAR1 ag count
CC(=O)Nc1cc2nc3ccccc3oc-2cc1=O | 0 | nt | 5 | nt | nt | nt | nt | nt | nt | nt
CC(C)C[C@H](NC(=O)c1nc[nH]c1C(=O)NC(c1ccccc1)c1ccccc1)C(=O)OC(C)(C)C | 8 | 6 | 56* | -27 | 2 | 1 | 19 | 31 | 0 | 2
O=C(NCCn1cc(SCc2ccc(F)cc2)c2ccccc21)c1c(F)cccc1F | 1 | 6 | 74* | 3 | 0 | 0 | 31* | 48 | 6 | 6
CC(=O)c1cccc(NC(=O)C2Cc3c(-c4cccc(C(N)=O)c4)ccnc3O2)c1 (centres undefined) | 4 | nt | 8 | nt | nt | nt | nt | nt | nt | nt
CC(=O)Nc1sc(N/N=C/c2ccc(C)cc2)nc1-c1ccc(C)cc1 | 2 | 4 | 53* | -8 | -1 | 0 | 4 | 11 | 4 | 10
Cc1ccc(NC(=O)c2ccc(S(=O)(=O)N3CCC(C)CC3)cc2)cc1 | 29 | -2 | 79* | -5 | -1 | 1 | 0 | -4 | 1 | -2
CCOc1ccc(-c2csc(NC(=O)c3cccc(N4C(=O)CCC4=O)c3)n2)cc1 | 19 | 1 | 68* | -5 | 5 | 0 | 32* | 44 | 12* | 14
CCOc1ccc(/C=N/NC(=O)c2ccccc2O)cc1CN1CC2CC(C1)c1cccc(=O)n1C2 (centres undefined) | 2 | -4 | 42 | nt | nt | nt | nt | nt | nt | nt
Nc1c(C(=O)NCC2CCCO2)sc2nc3c(c(-c4ccco4)c12)CC/C3=C\c1ccco1 (centres undefined) | 16 | nt | 53* | 7 | 3 | 0 | -2 | 0 | 3 | 2
O=C1N[C@@H](c2ccccc2)COC(=O)[C@@H](Cc2ccc(F)cc2)CC/C=C/C[C@H]1CC(=O)N(CCO)Cc1ccccc1 | 19 | nt | 71* | nt | nt | nt | 31* | 56* | 14* | 21
C[C@H](CO)N1C[C@H](C)[C@@H](CN(C)C(=O)Nc2cccc(F)c2)OCc2cn(nn2)CCCC1=O | 2 | nt | -7 | nt | nt | nt | nt | nt | nt | nt
Cc1ccc(/C(N)=N/OC(=O)c2ccc3ccccc3c2)cc1 | 2 | 3 | -18 | 4 | nt | nt | nt | nt | nt | nt
O=C(Oc1cccc2c(O)cccc12)c1ccco1 | 0 | nt | -7 | nt | nt | nt | nt | nt | nt | nt
CCc1ccc(C(C(=O)NCc2ccc(OC)cc2)N(CCOC)C(=O)Cc2cccs2)cc1 (centres undefined) | 19 | 1 | 73* | -6 | -2 | -1 | 29* | 53* | 9 | 8
COc1cccc(-c2nc(NC3CCCC3)c3ccccc3n2)c1O | 8 | -1 | 61* | -37 | nt | nt | 22* | 53* | 8 | 12
COc1ccc2sc(N(CCCN(C)C)C(=O)c3ccc(S(=O)(=O)N4CCCC4)cc3)nc2c1 | 12 | -1 | -33 | nt | nt | nt | nt | nt | nt | nt
COc1ccc(-c2cc(C(=O)Nc3cccc(S(=O)(=O)NCc4ccco4)c3)c3ccccc3n2)cc1OC | 15 | 2 | 75* | 14 | 1 | 0 | 37* | 57* | 9 | 7
O=C(Nc1cc(=O)c2ccccc2o1)N1CCOCC1 | 17 | 3 | 64* | -24 | 2 | 0 | 17 | 26 | 7 | 5
Cc1ccc(N2CCN(C(=O)c3cccc([N+](=O)[O-])c3)CC2)cc1Cl | 1 | -1 | -9 | -6 | 0 | 0 | nt | nt | nt | nt
O=C1c2ccccc2C(c2nnnn2Cc2ccccc2)N1CCc1c[nH]c2ccccc12 (centres undefined) | 17 | nt | 72* | nt | nt | nt | 40* | 62* | 10 | 14
COc1ccc(-c2noc(CCC(=O)NCc3cccnc3)n2)cc1 | 1 | -1 | 22 | -10 | 3 | 2 | nt | nt | nt | nt
O=C(Nc1ccc(C(=O)O)cc1)/C(=C\C=C\c1ccccc1)NC(=O)c1cccc(Br)c1 | 0 | -1 | 9 | 2 | -1 | 0 | nt | nt | nt | nt
O=C(NCc1ccccc1)C1=C[C@H](c2csc3ccccc23)C[C@H](OCc2ccc(CO)cc2)O1 | 11 | 1 | 47 | nt | nt | nt | nt | nt | nt | nt
Cc1sc2ncnc(N3CCC(C(=O)NNC(=O)COc4ccccc4F)CC3)c2c1C | 17 | 0 | 65* | nt | nt | nt | 31* | 47 | 10 | 27
NC(=O)c1nsc(C(=O)N(c2ccccc2)C(C(=O)NCC2CCCO2)c2ccc(F)cc2)c1N (centres undefined) | 14 | 2 | 51* | -8 | nt | nt | 20 | 39 | 9 | 13
NS(=O)(=O)c1cccc(NC(=O)c2cc(=O)c3ccccc3o2)c1 | 2 | 1 | -29 | 5 | nt | nt | nt | nt | nt | nt
